Assay results gathered from unrelated publications.
Each line is one published result; the experiments were not run side by side.
SLC22A1: Solute carrier family 22 member 1 (SLC22A1, Homo sapiens, UniProt O15245)

COc1cc(C)c(-c2c(C)cc(OC)c3c(=O)cc(-c4ccccc4Br)oc23)c2oc(-c3ccccc3Br)cc(=O)c12  CC50 (HS27; cell growth or viability, MTT; 24 h): > 200 µM
C[C@@]12COCO[C@@H]1CC[C@]1(C)[C@@H]2CC[C@@H]2CN(Cc3ccc(F)cc3)[C@@H](C3=CCOC3=O)C[C@H]21  cell death (MRC5; cell growth or viability, ATP luminescence; 25 µM, 72 h): -4.3%
COc1cc(OC)c2c(=O)cc(-c3cccc(Br)c3)oc2c1  CC50 (HS27; cell growth or viability, MTT; 24 h): 128 µM
CCCCOC(=O)N1CCN(C(=O)[C@H](CP(=O)(O)O)NC(=O)c2cc(N3CC[C@H](OC)C3)nc(-c3ccccc3)n2)CC1  concentration (human, plasma; subcutaneous, 8 mg, 24 h, single dose): 0.4 ng/mL
O=C(O)CSc1nnc(Br)n1-c1ccc(C2CC2)c2ccccc12  inhibition (SLC22A1; transporter uptake, inhibitor; MDCK-II; 30 µM, 5 min): 58%
CC(=O)OC[C@@]1(C)[C@H]2CC[C@@H]3CN(CC(C)C)[C@@H](C4=CCOC4=O)C[C@H]3[C@]2(C)CC[C@H]1OC(C)=O  cell death (MRC5; cell growth or viability, ATP luminescence; 25 µM, 72 h): 20.7%
C=C[C@H]1C[N@@]2CC[C@H]1C[C@@H]2[C@@H](O)c1ccnc2ccc(OC)cc12  inhibition (SLC22A1; transporter uptake, inhibitor; MDCK-II; 100 µM, 5 min): 77%
CC(C)CCN1C[C@H]2CC[C@@H]3[C@]4(C)COC(C)(C)O[C@@H]4CC[C@@]3(C)[C@@H]2C[C@@H]1C1=CCOC1=O  cell death (MRC5; cell growth or viability, ATP luminescence; 25 µM, 72 h): 11.7%
COc1ccc(-c2cc(=O)c3c(OC)cc(OC)c(-c4c(OC)cc(OC)c5c(=O)cc(-c6ccc(OC)cc6)oc45)c3o2)cc1  CC50 (HS27; cell growth or viability, MTT; 24 h): > 200 µM
C=CCn1c(=O)c2cnc(Nc3ccc(N4CCN(C)CC4)cc3)nc2n1-c1cccc(C(C)(C)O)n1  concentration (human, plasma; oral, 200 mg, 8 h, single dose): 300 nM
C[C@@]12COCO[C@@H]1CC[C@]1(C)[C@@H]2CC[C@@H]2CN(Cc3ccccc3)[C@@H](C3=CCOC3=O)C[C@H]21  cell death (MRC5; cell growth or viability, ATP luminescence; 25 µM, 72 h): -1.2%
COc1cc(OC)c2c(=O)cc(-c3ccc(N(C)C)cc3)oc2c1  CC50 (HS27; cell growth or viability, MTT; 24 h): > 200 µM
